Assay type in all cases: functional
Assay [1] deals with A204. Kind of assay: Induction of klf2 promoter gene in human A204 cells assessed as percent induction activity at 10 uM relative to SNDX-275.
Assay [2] relates to HeLa. Briefly: Induction of p21 promoter gene in human HeLa cells assessed as percent induction activity at 10 uM relative to SNDX-275.
Assay [3] concerns HeLa. Kind of assay: Selectivity ratio for induction of p21 promoter gene in human HeLa cells to induction of klf2 promoter gene in human A204 cells at 10 uM.
Assay [4] concerns HeLa. Kind of assay: Selectivity ratio for induction of p21 promoter gene in human HeLa cells to induction of klf2 promoter gene in human A204 cells at 3 uM.
Assay [5] relates to A204. Briefly: Induction of klf2 promoter gene in human A204 cells assessed as percent induction activity at 3 uM relative to SNDX-275.
For assay [6], the system named is HeLa. Briefly: Induction of p21 promoter gene in human HeLa cells assessed as percent induction activity at 3 uM relative to SNDX-275.
Assay [7] has as its system HeLa. Kind of assay: Antiproliferative activity against human HeLa cells assessed as growth at 3 uM after 24 hrs. Particulars: read-out: Activity. Summed up:
(§1)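 HeLa and A204 cells exposed to test agents at 3 or 10 µM for 24 h. Growth is expressed as percent of vehicle-treated control cells.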

Assay [8] concerns A204. Briefly: Antiproliferative activity against human A204 cells assessed as growth at 3 uM after 24 hrs. The note with it: A204, 24 h, read-out: Activity. In outline: as §1
The subject of assay [9] is HeLa. Briefly: Antiproliferative activity against human HeLa cells assessed as growth at 10 uM after 24 hrs. Particulars: read-out: Activity. Summed up:
as §1

Assay [10] concerns A204. Kind of assay: Antiproliferative activity against human A204 cells assessed as growth at 10 uM after 24 hrs. The note with it: A204, 24 h, read-out: Activity. In outline: as §1

For the compound `CN(C)CCNC(C(=O)Nc1ccc(OC(F)(F)F)cc1)c1ccc(/C=C/C(=O)Nc2ccccc2N)cc1` (stereo unspecified), the Activity with A204 [1] was 74%; in the assay with HeLa [2], 182%; in the assay with HeLa [3], 2.5; in the assay on HeLa [4], 1.8; in the assay on A204 [5], 85%; with HeLa [6], 152%.

With `CN(CCN1CCOCC1)C(C(=O)Nc1ccc(OC(F)(F)F)cc1)c1ccc(/C=C/C(=O)Nc2ccccc2N)cc1` (stereo unspecified), the Activity in the assay on A204 [1] was determined as 71%; in the assay on HeLa [2], 109%; in the assay on HeLa [3], 1.5; with HeLa [4], 1.6; in the assay on A204 [5], 39%; with HeLa [6] it was 61%.

`CN(CCN1CCOCC1)C(C(=O)Nc1ccc(C(F)(F)F)cc1)c1ccc(/C=C/C(=O)Nc2ccccc2N)cc1` (stereo unspecified): the Activity worked out at 82% in the assay with A204 [1]; 121% in the assay with HeLa [2]; 1.5 with HeLa [3]; 1 with HeLa [4]; 70% with A204 [5]; 72% with HeLa [6].

In the case of `Nc1ccccc1NC(=O)/C=C/c1ccc(C(NCCN2CCCCC2)C(=O)Nc2ccc(-c3ccc(C(F)(F)F)cc3F)cc2)cc1` (stereo unspecified), the Activity is 84% in the assay on A204 [1]; 153% in the assay with HeLa [2]; 1.8 in the assay with HeLa [3]; 1.7 in the assay with HeLa [4]; 65% in the assay on A204 [5]; 110% with HeLa [6].

As to `Nc1ccccc1NC(=O)/C=C/c1ccc(C(NCCCN2CCOCC2)C(=O)Nc2ccc(C3CC3)cc2)cc1` (stereo unspecified), the Activity is 95% in the assay with A204 [1]; 178% with HeLa [2]; 1.9 with HeLa [3]; 1.7 with HeLa [4]; 70% in the assay on A204 [5]; 117% in the assay with HeLa [6].

In the case of `CN(C)C(C(=O)Nc1ccc(C(F)(F)F)cc1)c1ccc(/C=C/C(=O)Nc2ccccc2N)cc1` (stereo unspecified), the Activity amounted to 33% with A204 [1]; 43% in the assay on HeLa [2]; 1.3 in the assay on HeLa [3]; 0.5 in the assay on HeLa [4]; 45% with A204 [5]; 24% in the assay with HeLa [6].

For the compound `CC(CNC(C(=O)Nc1ccc(-c2ccc(C3CC3)cc2)cc1)c1ccc(/C=C/C(=O)Nc2ccccc2N)cc1)N1CCOCC1` (stereo unspecified), the Activity with A204 [1] was determined as 98%; in the assay on HeLa [2], 196%; with HeLa [3], 2; in the assay with HeLa [4], 2.2; in the assay on A204 [5] it was 75%; in the assay with HeLa [6] it was 161%.

As for `Nc1ccccc1NC(=O)/C=C/c1ccc(C(NCCN2C[C@@H]3C[C@H]2CO3)C(=O)Nc2ccc(OC(F)(F)F)cc2)cc1` (stereo partly specified), the Activity is 63% in the assay with A204 [1]; 152% with HeLa [2]; 2.4 with HeLa [3]; 2.6 in the assay on HeLa [4]; 39% in the assay on A204 [5]; 98% in the assay with HeLa [6]. Also, the figures for the growth at 3 µM in the assay with HeLa [7] and with A204 [8] were 103% and 97%, respectively. For the same compound, the growth at 10 µM with HeLa [9] amounted to 82%; in the assay with A204 [10], 90%.

In the case of `Nc1ccccc1NC(=O)/C=C/c1ccc(C(NCCN2CCCCC2)C(=O)Nc2ccc(-c3ccc(C(F)(F)F)c(F)c3)cc2)cc1` (stereo unspecified), the Activity in the assay with A204 [1] stood at 54%; with HeLa [2], 92%; in the assay on HeLa [3], 1.7; with HeLa [4], 2.4; in the assay on A204 [5], 32%; in the assay with HeLa [6], 77%.

As to `CC(C)c1ccc(-c2ccc(NC(=O)C(NCCN3CCCCC3)c3ccc(/C=C/C(=O)Nc4ccccc4N)cc3)cc2)cc1` (stereo unspecified), the Activity is 63% with A204 [1]; 130% in the assay on HeLa [2]; 2.1 in the assay on HeLa [3]; 1.8 with HeLa [4]; 42% in the assay with A204 [5]; 77% in the assay with HeLa [6].

For the compound `Nc1ccccc1NC(=O)/C=C/c1ccc(C(NCCN2CCCCC2)C(=O)Nc2ccc(OC(F)(F)F)cc2)cc1` (stereo unspecified), the Activity in the assay with A204 [1] was found to be 40%; with HeLa [2], 136%; in the assay on HeLa [3], 3.4; with HeLa [4] it was 2.9; in the assay on A204 [5], 39%; in the assay on HeLa [6] it was 112%. In addition, the growth at 3 µM in the assay on HeLa [7] was determined as 105%; with A204 [8] it was 95%. In addition, the growth at 10 µM with HeLa [9] amounted to 61%; in the assay with A204 [10] it was 88%.

For the compound `Nc1ccccc1NC(=O)/C=C/c1ccc(C(NCCCN2CCOCC2)C(=O)Nc2ccc(C(F)(F)F)cc2)cc1` (stereo unspecified), the Activity with A204 [1] was 79%; in the assay with HeLa [2] it was 130%; in the assay on HeLa [3], 1.7; with HeLa [4] it was 1.9; in the assay with A204 [5], 73%; with HeLa [6], 139%.

Turning to `N#Cc1ccc(-c2ccc(NC(=O)C(NCCN3CCCCC3)c3ccc(/C=C/C(=O)Nc4ccccc4N)cc3)cc2)cc1` (stereo unspecified), the Activity with A204 [1] is 92%; in the assay with HeLa [2], 157%; in the assay with HeLa [3] it was 1.7; in the assay on HeLa [4], 1.8; in the assay on A204 [5] it was 72%; in the assay with HeLa [6] it was 128%.

In the case of `Nc1ccccc1NC(=O)/C=C/c1ccc(C(NCCCN2CCOCC2)C(=O)Nc2ccc(OC(F)(F)F)cc2)cc1` (stereo unspecified), the Activity with A204 [1] was 58%; in the assay with HeLa [2], 144%; in the assay with HeLa [3] it was 2.5; with HeLa [4], 2.2; in the assay on A204 [5], 38%; with HeLa [6], 83%.

Turning to `Nc1ccccc1NC(=O)/C=C/c1ccc(C(C(=O)Nc2ccc(C3CC3)cc2)N2CCCC2)cc1` (stereo unspecified), the Activity in the assay with A204 [1] came out at 98%; in the assay with HeLa [2], 148%; with HeLa [3], 1.5; in the assay with HeLa [4] it was 1.7; in the assay with A204 [5], 58%; in the assay with HeLa [6], 100%.

Regarding `Nc1ccccc1NC(=O)/C=C/c1ccc(C(NCCC2(O)CCOCC2)C(=O)Nc2ccc(C(F)(F)F)cc2)cc1` (stereo unspecified), the Activity in the assay with A204 [1] was determined as 68%; in the assay on HeLa [2] it was 96%; in the assay on HeLa [3], 1.4; in the assay on HeLa [4], 0.9; in the assay with A204 [5], 64%; in the assay with HeLa [6], 55%.

For `CC(CNC(C(=O)Nc1ccc(OC(F)(F)F)cc1)c1ccc(/C=C/C(=O)Nc2ccccc2N)cc1)N1CCOCC1` (stereo unspecified), the Activity with A204 [1] stood at 44%; in the assay on HeLa [2] it was 104%; in the assay on HeLa [3], 2.4; with HeLa [4] it was 2.2; in the assay with A204 [5], 72%; in the assay on HeLa [6], 160%. Besides, the growth at 3 µM in the assay on HeLa [7] was found to be 107%; in the assay with A204 [8], 97%. The growth at 10 µM came to 83% in the assay on HeLa [9] and 93% in the assay on A204 [10].

Consider `Nc1ccccc1NC(=O)/C=C/c1ccc(C(N)C(=O)Nc2ccc(C(F)(F)F)cc2)cc1` (stereo unspecified), for which the Activity in the assay on A204 [1] was found to be 40%; in the assay with HeLa [2], 73%; in the assay on HeLa [3], 1.8; with HeLa [4], 1; with A204 [5] it was 32%; in the assay on HeLa [6], 31%.

As to `COCCNC(C(=O)Nc1ccc(C(F)(F)F)cc1)c1ccc(/C=C/C(=O)Nc2ccccc2N)cc1` (stereo unspecified), the Activity with A204 [1] amounted to 56%; with HeLa [2], 64%; in the assay with HeLa [3], 1.1; in the assay with HeLa [4], 0.8; in the assay with A204 [5], 45%; with HeLa [6], 36%.

Take `Nc1ccccc1NC(=O)/C=C/c1ccc(C(NCc2ccco2)C(=O)Nc2ccc(C(F)(F)F)cc2)cc1` (stereo unspecified): the Activity in the assay with A204 [1] was determined as 21%; with HeLa [2], 36%; in the assay with HeLa [3], 1.7; in the assay on HeLa [4], 0.6; with A204 [5], 30%; with HeLa [6], 19%.

As to `Nc1ccccc1NC(=O)/C=C/c1ccc(C(NCCN2CCCCC2)C(=O)Nc2ccc(C(F)(F)F)cc2)cc1` (stereo unspecified), the Activity in the assay on A204 [1] turned out to be 85%; in the assay on HeLa [2] it was 77%; with HeLa [3] it was 0.9; with HeLa [4], 2.4; with A204 [5] it was 69%; in the assay with HeLa [6], 163%.

Consider `CN(C)CCNC(C(=O)Nc1ccc(C(F)(F)F)cc1)c1ccc(/C=C/C(=O)Nc2ccccc2N)cc1` (stereo unspecified), for which the Activity in the assay on A204 [1] came out at 93%; in the assay with HeLa [2] it was 134%; in the assay on HeLa [3], 1.4; with HeLa [4] it was 2; in the assay with A204 [5] it was 69%; in the assay with HeLa [6], 138%.

Regarding `Nc1ccccc1NC(=O)/C=C/c1ccc(C(NCCN2CCSCC2)C(=O)Nc2ccc(C(F)(F)F)cc2)cc1` (stereo unspecified), the Activity with A204 [1] was found to be 63%; in the assay with HeLa [2], 95%; in the assay on HeLa [3] it was 1.5; in the assay with HeLa [4], 0.9; with A204 [5], 77%; with HeLa [6], 71%.

As for `Nc1ccccc1NC(=O)/C=C/c1ccc(C(C(=O)Nc2ccc(C(F)(F)F)cc2)N2CCCC2)cc1` (stereo unspecified), the Activity turned out to be 69% in the assay on A204 [1]; 89% with HeLa [2]; 1.3 with HeLa [3]; 1.4 in the assay on HeLa [4]; 62% in the assay with A204 [5]; 85% in the assay on HeLa [6].

Source of the values: ChEMBL document CHEMBL1641604, “Application of p21 and klf2 reporter gene assays to identify selective histone deacetylase inhibitors for cancer therapy” (Bioorg Med Chem Lett, 2011).
